According to ChEMBL document CHEMBL1156239, “Synthesis, anticonvulsant and antimicrobial activities of some new 2-acetylnaphthalene derivatives” (Bioorg Med Chem, 2010):
Converted amounts (≈) assume the structure as drawn. The source made the active and inactive calls. No cut-off for these calls is given here.

Legend:
[1] = test system: Rattus norvegicus; experiment: Anticonvulsant activity in Sprague-Dawley rat assessed as inhibition of maximal electroshock-induced seizures at 30 mg/kg, ip; assay type: functional, organism-based; design: dose 30 mg/kg
[2] = test system: Staphylococcus aureus; experiment: Antibacterial activity against Staphylococcus aureus ATCC 25923 after 24 hrs by broth microdilution method; assay type: functional; details: ATCC 25923, 24 h
Outline: (§1)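 Broth microdilution in Mueller Hinton broth; compound stocks in DMSO, diluted into test medium. Plates incubated at 35 °C and read visually after 24 h. MIC taken as lowest concentration preventing visible growth. Ampicillin reference.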

[3] = test system: Enterococcus faecalis; experiment: Antibacterial activity against Enterococcus faecalis ATCC 29212 after 24 hrs by broth microdilution method; assay type: functional; details: ATCC 29212, 24 h; outline: as §1
[4] = test system: Escherichia coli; experiment: Antibacterial activity against Escherichia coli ATCC 25922 after 24 hrs by broth microdilution method; assay type: functional; details: ATCC 25922, 24 h; outline: as §1
[5] = test system: Pseudomonas aeruginosa; experiment: Antibacterial activity against Pseudomonas aeruginosa ATCC 27853 after 24 hrs by broth microdilution method; assay type: functional; details: ATCC 27853, 24 h; outline: as §1
[6] = test system: Pichia kudriavzevii; experiment: Antifungal activity against Candida krusei ATCC 6258 after 48 hrs by broth microdilution method; assay type: functional; details: ATCC 6258, 48 h
[7] = test system: Candida parapsilosis; experiment: Antifungal activity against Candida parapsilosis ATCC 22019 after 48 hrs by broth microdilution method; assay type: functional; details: Lodderomyces parapsilosis, ATCC 22019, 48 h
[8] = test system: Mus musculus; experiment: Anticonvulsant activity in CF1 mouse assessed as inhibition of maximal electroshock-induced seizures at 30 mg/kg, ip after 0.5 hrs; assay type: functional, organism-based; design: dose 30 mg/kg
Outline: (§2)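 Male albino CF#1 mice (18–25.5 g), compound suspended in 0.5% methylcellulose, given ip 0.5 h or 4 h before test. Eyes treated with 0.5% tetracaine HCl in saline; corneal-type MES at 60 Hz, 50 mA for 0.2 s; protection scored as animals protected/tested.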

[9] = test system: Mus musculus; experiment: Anticonvulsant activity in CF1 mouse assessed as inhibition of maximal electroshock-induced seizures at 100 mg/kg, ip after 0.5 hrs; assay type: functional, organism-based; design: dose 100 mg/kg; outline: as §2
[10] = test system: Mus musculus; experiment: Anticonvulsant activity in CF1 mouse assessed as inhibition of maximal electroshock-induced seizures at 300 mg/kg, ip after 0.5 hrs; assay type: functional, organism-based; design: dose 300 mg/kg; outline: as §2
[11] = test system: Mus musculus; experiment: Anticonvulsant activity in CF1 mouse assessed as inhibition of maximal electroshock-induced seizures at 30 mg/kg, ip after 4 hrs; assay type: functional, organism-based; design: dose 30 mg/kg; outline: as §2
[12] = test system: Mus musculus; experiment: Anticonvulsant activity in CF1 mouse assessed as inhibition of maximal electroshock-induced seizures at 300 mg/kg, ip after 4 hrs; assay type: functional, organism-based; design: dose 300 mg/kg; outline: as §2
[13] = test system: Mus musculus; experiment: Neurotoxicity in CF1 mouse at 30 mg/kg, ip after 0.5 hrs by rotarod test; assay type: toxicity, organism-based; design: dose 30 mg/kg, route intraperitoneal; details: in vivo
Outline: (§3)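 Male albino CF#1 mice (18–25.5 g) dosed ip with compound suspended in 0.5% methylcellulose, 0.5 h or 4 h before testing; neurotoxicity assessed by rotarod, scored as number toxic/number tested.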

[14] = test system: Mus musculus; experiment: Neurotoxicity in CF1 mouse at 100 mg/kg, ip after 0.5 hrs by rotarod test; assay type: toxicity, organism-based; design: dose 100 mg/kg, route intraperitoneal; details: in vivo; outline: as §3
[15] = test system: Mus musculus; experiment: Neurotoxicity in CF1 mouse assessed as ability to grasp rotarod at 300 mg/kg, ip after 0.5 hrs by rotarod test; assay type: toxicity, organism-based; design: dose 300 mg/kg, route intraperitoneal; details: in vivo; outline: as §3
[16] = test system: Mus musculus; experiment: Neurotoxicity in CF1 mouse assessed as muscle spasms at 300 mg/kg, ip after 0.5 hrs by rotarod test; assay type: toxicity, organism-based, Muscle tissue; design: dose 300 mg/kg, route intraperitoneal; details: in vivo
[17] = test system: Mus musculus; experiment: Neurotoxicity in CF1 mouse at 30 mg/kg, ip after 4 hrs by rotarod test; assay type: toxicity, organism-based; design: dose 30 mg/kg, route intraperitoneal; details: in vivo; outline: as §3
[18] = test system: Mus musculus; experiment: Neurotoxicity in CF1 mouse at 100 mg/kg, ip after 4 hrs by rotarod test; assay type: toxicity, organism-based; design: dose 100 mg/kg, route intraperitoneal; details: in vivo; outline: as §3
[19] = test system: Mus musculus; experiment: Neurotoxicity in CF1 mouse assessed as ability to grasp rotarod at 300 mg/kg, ip after 4 hrs by rotarod test; assay type: toxicity, organism-based; design: dose 300 mg/kg, route intraperitoneal; details: in vivo
Outline: (§4)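 Male albino CF#1 mice (18–25.5 g), free access to food and water except during testing, under NINDS Anticonvulsant Screening Program procedures. Compounds were suspended in 0.5% methylcellulose and given ip. Neurotoxicity was scored by rotarod 0.5 h and 4 h after dosing, at screening doses of 30, 100 or 300 mg/kg. Results are reported as affected/tested animals.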

[20] = test system: Mus musculus; experiment: Neurotoxicity in CF1 mouse assessed as muscle spasms at 300 mg/kg, ip after 4 hrs by rotarod test; assay type: toxicity, organism-based, Muscle tissue; design: dose 300 mg/kg, route intraperitoneal; details: in vivo
[21] = test system: Rattus norvegicus; experiment: Anticonvulsant activity in Sprague-Dawley rat assessed as inhibition of maximal electroshock-induced seizures at 30 mg/kg, po after 0.25 hrs; assay type: functional, organism-based; design: dose 30 mg/kg
Outline: (§5)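 Male albino Sprague-Dawley rats (105–130 g) given a single oral 30 mg/kg dose suspended in 0.5% methylcellulose; MES (60 Hz, 150 mA, 0.2 s, tetracaine-anesthetized eyes) at 0.25, 0.5, 1, 2 and 4 h; 4 rats per time point; scored protected/tested.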

[22] = test system: Rattus norvegicus; experiment: Anticonvulsant activity in Sprague-Dawley rat assessed as inhibition of maximal electroshock-induced seizures at 30 mg/kg, po after 0.5 hrs; assay type: functional, organism-based; design: dose 30 mg/kg; outline: as §5
[23] = test system: Rattus norvegicus; experiment: Anticonvulsant activity in Sprague-Dawley rat assessed as inhibition of maximal electroshock-induced seizures at 30 mg/kg, po after 4 hrs; assay type: functional, organism-based; design: dose 30 mg/kg; outline: as §5
[24] = test system: Rattus norvegicus; experiment: Neurotoxicity in Sprague-Dawley rat at 30 mg/kg, po after 0.25 hrs by rotarod test; assay type: toxicity, organism-based; design: dose 30 mg/kg, route oral; details: in vivo
[25] = test system: Rattus norvegicus; experiment: Neurotoxicity in Sprague-Dawley rat at 30 mg/kg, po after 0.5 hrs by rotarod test; assay type: toxicity, organism-based; design: dose 30 mg/kg, route oral; details: in vivo
[26] = test system: Rattus norvegicus; experiment: Neurotoxicity in Sprague-Dawley rat at 30 mg/kg, po after 1 hr by rotarod test; assay type: toxicity, organism-based; design: dose 30 mg/kg, route oral; details: in vivo
[27] = test system: Rattus norvegicus; experiment: Neurotoxicity in Sprague-Dawley rat at 30 mg/kg, po after 2 hrs by rotarod test; assay type: toxicity, organism-based; design: dose 30 mg/kg, route oral; details: in vivo
[28] = test system: Rattus norvegicus; experiment: Neurotoxicity in Sprague-Dawley rat at 30 mg/kg, po after 4 hrs by rotarod test; assay type: toxicity, organism-based; design: dose 30 mg/kg, route oral; details: in vivo
[29] = test system: Rattus norvegicus; experiment: Anticonvulsant activity in Sprague-Dawley rat assessed as inhibition of maximal electroshock-induced seizures at 30 mg/kg, ip after 0.5 hrs; assay type: functional, organism-based; design: dose 30 mg/kg
[30] = test system: Rattus norvegicus; experiment: Neurotoxicity in Sprague-Dawley rat at 30 mg/kg, ip after 0.5 hrs by rotarod test; assay type: toxicity, organism-based; design: dose 30 mg/kg, route intraperitoneal; details: in vivo
[31] = test system: Rattus norvegicus; experiment: Neurotoxicity in Sprague-Dawley rat at 30 mg/kg, ip after 1 hr by rotarod test; assay type: toxicity, organism-based; design: dose 30 mg/kg, route intraperitoneal; details: in vivo
[32] = test system: Rattus norvegicus; experiment: Neurotoxicity in Sprague-Dawley rat at 30 mg/kg, ip after 2 hrs by rotarod test; assay type: toxicity, organism-based; design: dose 30 mg/kg, route intraperitoneal; details: in vivo
[33] = test system: Mus musculus; experiment: Anticonvulsant activity in CF1 mouse assessed as inhibition of maximal electroshock-induced seizures at 100 mg/kg, ip after 4 hrs; assay type: functional, organism-based; design: dose 100 mg/kg; outline: as §2
[34] = test system: Mus musculus; experiment: Neurotoxicity in CF1 mouse assessed as clonic seizures at 300 mg/kg, ip after 0.5 hrs by rotarod test; assay type: toxicity, organism-based; design: dose 300 mg/kg, route intraperitoneal; details: in vivo
[35] = test system: Rattus norvegicus; experiment: Anticonvulsant activity in Sprague-Dawley rat assessed as inhibition of maximal electroshock-induced seizures at 30 mg/kg, po after 1 hr; assay type: functional, organism-based; design: dose 30 mg/kg; outline: as §5
[36] = test system: Mus musculus; experiment: Neurotoxicity in CF1 mouse assessed as mortality at 300 mg/kg, ip after 0.5 hrs by rotarod test; assay type: toxicity, organism-based; design: dose 300 mg/kg, route intraperitoneal; details: in vivo; outline: as §4
[37] = test system: Mus musculus; experiment: Neurotoxicity in CF1 mouse at 300 mg/kg, ip after 4 hrs by rotarod test; assay type: toxicity, organism-based; design: dose 300 mg/kg, route intraperitoneal; details: in vivo; outline: as §3

Row | MIC [2] [µg/mL] | MIC [3] [µg/mL] | MIC [4] [µg/mL] | MIC [5] [µg/mL] | MIC [6] [µg/mL] | MIC [7] [µg/mL] | Compound | inhibition [8] | inhibition [9] | inhibition [10] | inhibition [11] | inhibition [12] | Activity [15] | Activity [16] | Activity [17] | Activity [18] | Activity [24] | Activity [25] | Activity [26] | Activity [27] | Activity [28] | further results
1 | 8 (≈ 21.9 µM) | 16 (≈ 43.9 µM) | > 1020 | > 1020 | 1020 (≈ 2810 µM) | 1020 (≈ 2810 µM) | CCCC(CCC)C(=O)OC(Cn1ccnc1)c1ccc2ccccc2c1 (stereo not given) | inactive | Active | Active | inactive | Active | Toxic | Toxic | Non-toxic | Non-toxic | Non-toxic | Non-toxic | Non-toxic | Non-toxic | Non-toxic | inhibition [1]: Active; Activity [13]: Non-toxic; Activity [14]: Non-toxic; Activity [19]: Toxic; Activity [20]: Toxic; inhibition [21]: inactive; inhibition [22]: inactive; inhibition [23]: inactive; inhibition [29]: Active; Activity [30]: Non-toxic; Activity [31]: Non-toxic; Activity [32]: Non-toxic
2 | 8 (≈ 23.4 µM) | 32 (≈ 93.5 µM) | > 1020 | > 1020 | 512 (≈ 1500 µM) | 1020 (≈ 2990 µM) | O=C(OC(Cn1ccnc1)c1ccc2ccccc2c1)c1ccccc1 (stereo not given) | inactive | Active | Active | inactive | inactive | Toxic | Toxic | Non-toxic | Non-toxic | Non-toxic | Non-toxic | Non-toxic | Non-toxic | Non-toxic | inhibition [33]: inactive; Activity [34]: Toxic; inhibition [22]: inactive; inhibition [35]: inactive; inhibition [23]: inactive

Row | Compound | MIC [2] [µg/mL] | MIC [3] [µg/mL] | MIC [4] [µg/mL] | MIC [5] [µg/mL] | MIC [6] [µg/mL] | MIC [7] [µg/mL] | inhibition [8] | inhibition [9] | inhibition [10] | inhibition [11] | inhibition [12] | Activity [15] | Activity [16] | Activity [17] | Activity [18] | Activity [24] | Activity [25] | Activity [26] | Activity [27] | Activity [28] | further results
3 | CC(C)C(=O)OC(Cn1ccnc1)c1ccc2ccccc2c1 (stereo not given) | 16 (≈ 51.9 µM) | 128 (≈ 415 µM) | > 1020 | > 1020 | 256 (≈ 830 µM) | 256 (≈ 830 µM) | Active | Active |  | inactive | Active | Toxic | Toxic | Non-toxic | Non-toxic | Non-toxic | Non-toxic | Non-toxic | Non-toxic | Non-toxic | Activity [13]: Non-toxic; Activity [36]: Toxic; Activity [37]: Non-toxic; inhibition [21]: inactive
